From publication PMC3444677 (Chemical research in toxicology, 2012)
“And” between values parts separate entries of the source, which are not always exact repeats. Identical values can stand only once.

How the values were obtained:
[1] = biological target: T1, hERG channel (Homo sapiens, UniProt Q12809); conditions: for Thallium flux via hERG relative to vehicle controls (reduced to): 30 μM, mean ± SEM, n = 3; for Rel. Pot., thallium flux: relative potency compared to AZA1
[2] = biological target: T1, hERG channel; conditions: for Maximum inhibition of hERG currents: 1.9 μM, mean ± SEM, n = 3; for Rel. Pot., patch clamp: relative potency compared to AZA1
[3] = system: Jurkat T lymphocyte cells; conditions: fold more potent than AZA1; cited from earlier work
[4] = biological target: T1, hERG channel; conditions: for hERG binding of [3H]dofetilide relative to vehicle controls (reduced to): 10 μM; for Rel. Pot., channel binding: relative potency compared to AZA1
[5] = biological target: Y652A hERG1 channels (Homo sapiens, UniProt Q12809, Y652A); assay: Two-electrode voltage clamp of Y652A hERG1 channels in Xenopus oocytes; format: cell-based; conditions: 10 μM
[6] = biological target: F656T hERG1 channels (Homo sapiens, UniProt Q12809, F656T); assay: Two-electrode voltage clamp of F656T hERG1 channels in Xenopus oocytes; format: cell-based; conditions: 10 μM
[7] = biological target: WT hERG1 channels (Homo sapiens, UniProt Q12809); assay: Two-electrode voltage clamp of WT hERG1 channels in Xenopus oocytes; format: cell-based
[8] = biological target: T2, hEAG1 channels (Homo sapiens, UniProt O95259); assay: Two-electrode voltage clamp of hEAG1 channels in Xenopus oocytes; format: cell-based; conditions: 10 μM, n = 4
T2 sequence (O95259 1-962 isoform O95259-2): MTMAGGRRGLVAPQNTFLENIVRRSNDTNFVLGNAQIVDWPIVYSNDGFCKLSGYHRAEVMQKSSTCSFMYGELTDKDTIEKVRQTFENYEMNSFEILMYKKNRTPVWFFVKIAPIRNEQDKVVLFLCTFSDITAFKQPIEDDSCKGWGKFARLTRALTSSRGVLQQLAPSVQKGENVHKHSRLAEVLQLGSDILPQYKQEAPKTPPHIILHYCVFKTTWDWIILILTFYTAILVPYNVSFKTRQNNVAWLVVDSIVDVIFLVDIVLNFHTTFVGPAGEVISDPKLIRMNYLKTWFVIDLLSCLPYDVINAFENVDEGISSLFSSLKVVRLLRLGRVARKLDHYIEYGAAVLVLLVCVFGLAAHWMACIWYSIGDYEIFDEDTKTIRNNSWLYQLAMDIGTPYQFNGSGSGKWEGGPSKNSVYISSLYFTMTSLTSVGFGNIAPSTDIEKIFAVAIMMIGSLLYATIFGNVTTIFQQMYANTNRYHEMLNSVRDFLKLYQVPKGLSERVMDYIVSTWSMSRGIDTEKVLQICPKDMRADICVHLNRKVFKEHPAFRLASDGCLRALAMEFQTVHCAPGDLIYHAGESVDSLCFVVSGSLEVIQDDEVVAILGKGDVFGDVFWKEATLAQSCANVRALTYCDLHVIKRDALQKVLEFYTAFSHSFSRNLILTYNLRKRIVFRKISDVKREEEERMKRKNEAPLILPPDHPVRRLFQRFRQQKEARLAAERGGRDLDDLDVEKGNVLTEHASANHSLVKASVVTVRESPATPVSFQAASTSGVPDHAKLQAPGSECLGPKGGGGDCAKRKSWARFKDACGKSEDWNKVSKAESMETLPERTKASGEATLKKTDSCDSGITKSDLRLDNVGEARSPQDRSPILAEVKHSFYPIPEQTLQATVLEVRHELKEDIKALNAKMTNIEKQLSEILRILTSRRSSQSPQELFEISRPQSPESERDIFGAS
Procedure, shortened: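 Stage IV–V Xenopus oocytes were injected with ~0.2 ng WT or mutant hEAG1 cRNA, held 2–3 days at 18 °C in Barth's saline, and recorded by two-electrode clamp at 22–24 °C. Holding was −80 mV, with 2-s steps from −70 to +40 mV. G = end-of-pulse current/(Vt − Erev), divided by a Boltzmann-extrapolated control Imax, then Boltzmann-fitted for V0.5 and k.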

[9] = 10 μM, during 37.8 s pulse to 0 mV

Compound: C=C(C[C@@]12C[C@@H](C)C[C@@H](O1)[C@H]1O[C@]3(C[C@H]1O2)NC[C@H](C)C[C@@H]3C)[C@H]1O[C@@](O)([C@@H](O)[C@@H]2C[C@H]3O[C@@]4(CC[C@]5(CC(C)=C[C@@H](/C=C/CCC(=O)O)O5)O4)[C@H](C)C[C@H]3O2)[C@H](C)C[C@@H]1C [AZA2, 8-methyl-azaspiracid]
- Thallium flux via hERG relative to vehicle controls (reduced to) [1]: 9.6 ± 0.79%
- Rel. Pot., thallium flux [1]: 0.8
- Maximum inhibition of hERG currents [2]: 87.3 ± 0.95%
- Rel. Pot., patch clamp [2]: 1.3
- Cytotoxic potency relative to AZA1 [3]: 8.3 fold
- hERG binding of [3H]dofetilide relative to vehicle controls (reduced to) [4]: 22.3 ± 1.0%
- Rel. Pot., channel binding [4]: 0.8

Compound: 22-demethyl-azaspiracid [AZA3]
- Thallium flux via hERG relative to vehicle controls (reduced to) [1]: 16.6 ± 0.50%
- Rel. Pot., thallium flux [1]: 0.7
- Maximum inhibition of hERG currents [2]: 79.7 ± 1.6%
- Rel. Pot., patch clamp [2]: 1.0
- Cytotoxic potency relative to AZA1 [3]: 4.5 fold
- hERG binding of [3H]dofetilide relative to vehicle controls (reduced to) [4]: 29.3 ± 1.6%

Compound: C=C(C[C@@]12C[C@@H](C)C[C@H](O1)[C@H]1O[C@]3(C[C@H]1O2)NC[C@H](C)C[C@@H]3C)[C@H]1O[C@@](O)([C@@H](O)[C@@H]2C[C@H]3O[C@@]4(CC[C@]5(CC=C[C@@H](/C=C/CCC(=O)O)O5)O4)[C@H](C)C[C@H]3O2)[C@H](C)C[C@@H]1C [AZA1, azaspiracid]
- Thallium flux via hERG relative to vehicle controls (reduced to) [1]: 10.7 ± 0.56%
- Rel. Pot., thallium flux [1]: 1.0
- Shift of V0.5 for activation [5]: -5 mV
- Slope factor k of G-Vt relationship ([5]; control 6.4 ± 0.3, n = 5): 7.3 ± 0.4
- V0.5 of G-Vt relationship ([5]; control -20.7 ± 0.6 mV, n = 5): -26.0 ± 0.8 mV
- Block of peak Itail ([5]; n = 5): 76 ± 3%
- Slope factor k of G-Vt relationship ([6]; control 7.8 ± 0.1, n = 5): 7.3 ± 0.1
- V0.5 of G-Vt relationship ([6]; control -31.0 ± 0.2 mV, n = 5): -32.6 ± 0.3 mV
- Reduction of peak Itail ([6]; test potentials greater than -20 mV, n = 5): 7 ± 1%
- Sensitivity of channel currents to toxin ([6]; test potentials negative to -20 mV): insensitive
- Maximum inhibition of hERG currents [2]: 79.5 ± 1.8%
- Rel. Pot., patch clamp [2]: 1.0
- Slope factor k of G-Vt relationship ([7]; 10 μM, control 8.1 ± 0.3, n = 6): 9.6 ± 0.3
- V0.5 of G-Vt relationship ([7]; 10 μM, control -22.0 ± 0.5 mV, n = 6): -20.7 ± 0.5 mV
- Amplitude of fast component of onset of block [7, 9]: 0.325
- Amplitude of slow component of onset of block [7, 9]: 0.433
- τfast of onset of current block [7, 9]: 2.96 s
- τslow of onset of current block [7, 9]: 12.66 s
- Peak outward hERG1 current, % of control ([7]; 10 μM, measured at -10 mV, oocytes, n = 6): 19.0 ± 2.4 % of control
- Time constant of onset of hERG1 channel block (τonset) ([7]; 10 μM, repetitive 1-s pulses to 0 mV, oocytes): 1.5 min
- Unblocked current, % of control ([7]; 10 μM, single long pulse to 0 mV after 4 min pulse-free incubation, 10 µM): 19% and 19.2%
- Inhibition of peak Itail ([7]; 10 μM, tail currents at -70 mV, n = 6): 75 ± 2%
- Tail current deactivation time constant, fast component ([7]; at -70 mV in the presence of AZA1 (control 249 ± 8 ms), n = 6): 205 ± 17 ms
- Tail current deactivation time constant, slow component ([7]; at -70 mV in the presence of AZA1 (control 1003 ± 57 ms), n = 6): 745 ± 44 ms
- Relative amplitude of the slow component of deactivation ([7]; in the presence of AZA1 (control 0.80 ± 0.02)): 0.72 ± 0.02
- hERG binding of [3H]dofetilide relative to vehicle controls (reduced to) [4]: 19.7 ± 1.4%
- Rel. Pot., channel binding [4]: 1.0
- V0.5 of G-Vt relationship ([8]; control 4.6 ± 0.7 mV): 6.4 ± 0.9 mV
- Slope factor k of G-Vt relationship ([8]; control 16.3 ± 0.6): 15.7 ± 0.7
- Block of hEAG1 current ([8]; test potential +40 mV): 15 ± 0.8%
